Data from ChEMBL document CHEMBL2040813, “4-Thiophenoxy-2-trichloromethyquinazolines display in vitro selective antiplasmodial activity against the human malaria parasite Plasmodium falciparum” (Bioorg Med Chem Lett, 2011).

How the values were obtained:
[1] = Selectivity index, ratio of CC50 for human HepG2 cells to IC50 for chloroquine, pyrimethamine, and proguanil-resistant Plasmodium falciparum K1; type: functional
How it was run: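 SI = HepG2 CC50 / K1 IC50. The read-out was MTT for 2 h, formazan dissolved in DMSO, A570 with 630 nm reference. Viability is expressed as % of untreated control, CC50 taken from the dose-response curve. The IC50 is from the SYBR Green K1 assay.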

[2] = Cytotoxicity against human HepG2 cells after 72 hrs by MTT assay; type: cell-based
How it was run: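 Cells seeded in RPMI with 10% foetal bovine serum, L-glutamine, penicillin/streptomycin, 37 °C, 6% CO₂; after 24 h, compound dilutions added for 72 h. MTT (5 mg/mL in PBS) added 2 h at 37 °C, formazan dissolved in DMSO, absorbance 570 nm (reference 630 nm). Viability as percent of untreated cells; CC50 from dose–response curve; mean of three independent experiments.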

[3] = test system: Plasmodium falciparum; experiment: Antiplasmodial activity against chloroquine, pyrimethamine, and proguanil-resistant Plasmodium falciparum K1 infected in human A+ erythrocytes after 72 hrs by SYBR Green-I fluorescence-based method; type: functional, organism-based; settings: K1, 72 h
How it was run: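 Ring-stage cultures (5% sorbitol synchronised), maintained in A+ human erythrocytes with RPMI/HEPES/NaHCO3/10% A+ serum under 5% O2, 5% CO2. Assay at 2% haematocrit, 1% parasitaemia, graded compound concentrations, 72 h at 37 °C in triplicate. IC50 by nonlinear regression, mean of three independent experiments.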

[4] = test system: Toxoplasma gondii; experiment: Antimicrobial activity against tachyzoites of Toxoplasma gondii expressing PRU-beta-Gal gene infected in HFF after 72 hrs by colorimetric microtiter assay; type: functional, organism-based

Compound: ClC(Cl)(Cl)c1nc(Sc2ccccc2)c2ccccc2n1
- Ratio CC50/IC50 [1]: 18.4
- CC50 at 72 h [2]: 35 µM
- IC50 [3]: 1.9 µM

Compound: Clc1ccccc1Sc1nc(C(Cl)(Cl)Cl)nc2ccccc12
- Ratio CC50/IC50 [1]: 9.3
- CC50 at 72 h [2]: 26 µM
- IC50 [3]: 2.8 µM

Compound: Clc1cccc(Sc2nc(C(Cl)(Cl)Cl)nc3ccccc23)c1
- Ratio CC50/IC50 [1]: 7.3
- CC50 at 72 h [2]: 16 µM
- IC50 [3]: 2.2 µM

Compound: Fc1ccccc1Sc1nc(C(Cl)(Cl)Cl)nc2ccccc12
- Ratio CC50/IC50 [1]: 12.2
- CC50 at 72 h [2]: 28 µM
- IC50 [3]: 2.3 µM

Compound: Fc1cccc(Sc2nc(C(Cl)(Cl)Cl)nc3ccccc23)c1
- Ratio CC50/IC50 [1]: 8.2
- CC50 at 72 h [2]: 15.5 µM
- IC50 [3]: 1.9 µM

Compound: Fc1ccc(Sc2nc(C(Cl)(Cl)Cl)nc3ccccc23)cc1
- Ratio CC50/IC50 [1]: >25
- CC50 at 72 h [2]: > 30 µM
- IC50 [3]: 1.2 µM

Compound: FC(F)(F)c1ccccc1Sc1nc(C(Cl)(Cl)Cl)nc2ccccc12
- Ratio CC50/IC50 [1]: 11.2
- CC50 at 72 h [2]: 28 µM
- IC50 [3]: 2.5 µM

Compound: FC(F)(F)c1cccc(Sc2nc(C(Cl)(Cl)Cl)nc3ccccc23)c1
- Ratio CC50/IC50 [1]: 8
- CC50 at 72 h [2]: 17.5 µM
- IC50 [3]: 2.2 µM

Compound: FC(F)(F)c1ccc(Sc2nc(C(Cl)(Cl)Cl)nc3ccccc23)cc1
- Ratio CC50/IC50 [1]: 13
- CC50 at 72 h [2]: 13 µM
- IC50 [3]: 1 µM

Compound: Cc1ccccc1Sc1nc(C(Cl)(Cl)Cl)nc2ccccc12
- Ratio CC50/IC50 [1]: 7.4
- CC50 at 72 h [2]: 52 µM
- IC50 [3]: 7 µM

Compound: Cc1cccc(Sc2nc(C(Cl)(Cl)Cl)nc3ccccc23)c1
- Ratio CC50/IC50 [1]: 18.4
- CC50 at 72 h [2]: 35 µM
- IC50 [3]: 1.9 µM

Compound: Cc1ccc(Sc2nc(C(Cl)(Cl)Cl)nc3ccccc23)cc1
- Ratio CC50/IC50 [1]: >19
- CC50 at 72 h [2]: > 30 µM
- IC50 [3]: 1.6 µM

Compound: COc1ccccc1Sc1nc(C(Cl)(Cl)Cl)nc2ccccc12
- Ratio CC50/IC50 [1]: 8.2
- CC50 at 72 h [2]: 32 µM
- IC50 [3]: 3.9 µM

Compound: COc1cccc(Sc2nc(C(Cl)(Cl)Cl)nc3ccccc23)c1
- Ratio CC50/IC50 [1]: 6
- CC50 at 72 h [2]: 12 µM
- IC50 [3]: 2 µM

Compound: COc1ccc(Sc2nc(C(Cl)(Cl)Cl)nc3ccccc23)cc1
- Ratio CC50/IC50 [1]: >3.2
- CC50 at 72 h [2]: > 8 µM
- IC50 [3]: 2.5 µM

Compound: Clc1ccc(Sc2nc(C(Cl)(Cl)Cl)nc3ccccc23)c(Cl)c1
- Ratio CC50/IC50 [1]: 12.1
- CC50 at 72 h [2]: 18.2 µM
- IC50 [3]: 1.5 µM

Compound: Clc1ccc(Sc2ncnc3ccccc23)cc1
- Ratio CC50/IC50 [1]: 3.8
- CC50 at 72 h [2]: 16.7 µM
- IC50 [3]: 4.4 µM

Compound: FC(F)(F)c1nc(Sc2ccc(Cl)cc2)c2ccccc2n1
- CC50 at 72 h [2]: > 15 µM
- IC50 [3]: > 15 µM

Compound: Clc1nc(C(Cl)(Cl)Cl)nc2ccccc12
- Ratio CC50/IC50 [1]: >2.3
- CC50 at 72 h [2]: > 125 µM

Compound: C[C@H]1c2cccc(O)c2C(=O)C2=C(O)[C@]3(O)C(=O)C(C(N)=O)=C(O)[C@@H](N(C)C)[C@@H]3[C@@H](O)[C@@H]21.O [DOXYCYCLINE]
- Ratio CC50/IC50 [1]: 4
- IC50 [3]: 5 µM

Compound: CCc1nc(N)nc(N)c1-c1ccc(Cl)cc1 [PYRIMETHAMINE]
- IC50 [4]: 0.8 µM
